Holding throughout (type): functional
Conditions in all cases: for inhibition of growth at 50 µg/mL: 48 h, read-out: GI

One assay deals with Botrytis cinerea. The assay can be described thus: Fungicidal activity against Botryotinia fuckeliana assessed as growth inhibition at 50 ug/ml after 2 days. In short, it runs like this:
(§1)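 Poisoned-plate mycelial growth assay. The test sample was mixed into molten potato dextrose agar in a Petri dish before it set. Fungus was inoculated and incubated at 24-26 °C. Colony spread diameter was measured after 2 days, and percent growth inhibition was calculated relative to the corresponding control plate.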

In the next assay the test system is Alternaria solani. The experiment in a line: Fungicidal activity against Alternaria solani assessed as growth inhibition at 50 ug/ml after 2 days. In short, it runs like this:
as §1

For assay [1], the system named is Botryosphaeria berengeriana. The assay can be described thus: Fungicidal activity against Botryosphaeria berengeriana assessed as growth inhibition at 50 ug/ml after 2 days. The procedure, abridged:
as §1

Another assay relates to Mycosphaerella arachidis. The assay can be described thus: Fungicidal activity against Mycosphaerella arachidis assessed as growth inhibition at 50 ug/ml after 2 days. In short, it runs like this: as §1
A further assay deals with Fusarium graminearum. The assay can be described thus: Fungicidal activity against Fusarium graminearum assessed as growth inhibition at 50 ug/ml after 2 days. In short, it runs like this: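 Mycelial growth test on potato dextrose agar (9 mL) in Petri dishes, with the plate mixed thoroughly before setting. Gibberella zeae inoculated and cultured at 24-26 °C. Colony spread diameter measured after 2 days, and growth inhibition calculated relative to the corresponding control.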

Take `O=C(O)c1cccc2nnsc12` [1,2,3-benzothia-diazole-7-carboxylic acid]: the inhibition of growth at 50 µg/mL came to 72.1% in the assay on Botrytis cinerea; 42.4% in the assay with Alternaria solani; 40.5% in assay [1]; 30.8% with Mycosphaerella arachidis; 60.7% in the assay on Fusarium graminearum.

Regarding `CCCC1COC(Cn2cncn2)(c2ccc(Cl)cc2Cl)O1` (stereo not given) [PROPICONAZOLE], the inhibition of growth at 50 µg/mL with Botrytis cinerea stood at 100%; with Alternaria solani, 89.2%; in assay [1], 100%; in the assay on Mycosphaerella arachidis, 100%; with Fusarium graminearum, 100%.

For “dibutylstannanediyl dibenzo[d][1,2,3]thiadiazole-7-carboxylate”, the growth inhibition (GI) with Botrytis cinerea was 29.7%; in the assay with Alternaria solani, 19.8%; in assay [1], 27.3%; in the assay on Mycosphaerella arachidis, 23.1%; in the assay on Fusarium graminearum, 58.3%.

For “diethylstannanediyl dibenzo[d][1,2,3]thiadiazole-7-carboxylate”, the growth inhibition (GI) with Botrytis cinerea is 43.2%; in the assay with Alternaria solani, 32.3%; in assay [1] it was 36.7%; in the assay with Mycosphaerella arachidis it was 20.5%; with Fusarium graminearum, 50%.

With “tributylstannyl benzo[d][1,2,3]thiadiazole-7-carboxylate”, the growth inhibition (GI) in the assay on Botrytis cinerea came to 98.2%; in the assay with Alternaria solani, 92.5%; in assay [1] it was 97.2%; in the assay with Mycosphaerella arachidis it was 97.4%; with Fusarium graminearum it was 92.9%.

Consider “tricyclohexylstannyl benzo[d][1,2,3]thiadiazole-7-carboxylate”, for which the growth inhibition (GI) in the assay with Botrytis cinerea stood at 94.1%; in the assay with Alternaria solani it was 50%; in assay [1], 92.5%; with Mycosphaerella arachidis, 76.7%; in the assay with Fusarium graminearum, 50%.

In the case of “triethylstannyl benzo[d][1,2,3]thiadiazole-7-carboxylate”, the growth inhibition (GI) (in the assay on Botrytis cinerea; in the assay on Alternaria solani; in assay [1]; in the assay on Mycosphaerella arachidis; with Fusarium graminearum) was 100% in each case.

As for “triphenylstannyl benzo[d][1,2,3]thiadiazole-7-carboxylate”, the growth inhibition (GI) in the assay with Botrytis cinerea came out at 91.9%; in the assay on Alternaria solani it was 92.5%; in assay [1], 97.2%; in the assay with Mycosphaerella arachidis, 71.8%; in the assay with Fusarium graminearum, 54.8%.

The values are drawn from ChEMBL document CHEMBL3045170, “Synthesis and biological activity of organotin 4-methyl-1,2,3-thiadiazole-5-carboxylates and benzo[1,2,3]thiadiazole-7-carboxylates” (J Agric Food Chem, 2010).
